Measured values from different studies.
Protocols differ between the studies behind these lines.
Target: Uncharacterized serine/threonine-protein kinase SBK3 (SBK3, Homo sapiens, UniProt P0C264)
Sequence (P0C264 1-359, as in one of the studies): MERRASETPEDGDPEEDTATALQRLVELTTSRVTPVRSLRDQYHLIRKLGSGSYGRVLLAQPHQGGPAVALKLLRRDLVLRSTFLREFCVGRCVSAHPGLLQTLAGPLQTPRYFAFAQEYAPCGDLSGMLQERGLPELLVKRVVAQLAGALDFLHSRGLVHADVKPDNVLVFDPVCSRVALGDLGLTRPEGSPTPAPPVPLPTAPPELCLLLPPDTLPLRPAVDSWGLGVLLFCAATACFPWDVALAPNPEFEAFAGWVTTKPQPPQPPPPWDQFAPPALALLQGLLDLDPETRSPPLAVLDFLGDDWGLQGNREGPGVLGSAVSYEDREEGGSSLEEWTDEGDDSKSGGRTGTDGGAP

SMILES | effect on | method | tested at | remaining binding
O=C(NCC1CCOCC1)c1n[nH]cc1NC(=O)c1c(F)cccc1F | binding | competition with immobilised ligand | 1 µM | 68%
c1cncc(-c2cccc(Nc3nccc(NC4CCCCC4)n3)c2)c1 | binding | competition with immobilised ligand | 10 µM | 33%
O=C(c1ccc(Nc2ncc(Cl)c(-c3ccc(Cl)s3)n2)cc1)N1CCC(N2CCCC2)CC1 | binding | competition with immobilised ligand | 1 µM | 62%
Cn1nc(C(=O)NCc2ccc(C(=O)O)cc2)cc1-c1ccc2[nH]ccc2c1 | cell-free assay | competition with immobilised ligand | 0.1 µM | 79%
COc1cnc(Nc2cccc(S(N)(=O)=O)c2)nc1N1CCN(c2ccccc2)CC1 | binding | competition with immobilised ligand | 1 µM | 100%
O=C(c1ccc(Nc2nccc(-c3cc4ccccc4s3)n2)cc1)N1CCC(N2CCCC2)CC1 | binding | competition with immobilised ligand | 1 µM | 88%
COCCOc1nc(-c2ccc(Cl)nc2)nc2c1CN(C(=O)c1ncn3ccccc13)CC2 | cell-free assay | competition with immobilised ligand | 0.1 µM | 100%
CC1CCCN1c1nccc(-c2cnn3ncccc23)n1 (stereo not drawn) | binding | – | 1 µM | 100%
CO[C@@H](C)c1c(Nc2ccc([C@@H](N(C)C(=O)C3CCS(=O)(=O)CC3)C(F)(F)F)cc2)cnc2cc(Cl)nn12 | cell-free assay | competition with immobilised ligand | 1 µM | 81%
COc1ncc2cc3ccccc3nc2c1C#N | cell-free assay | competition with immobilised ligand | 5 µM | 100%
Cc1cnc(Nc2ccc(C(=O)N3CCC(N4CCCC4)CC3)cc2)nc1-c1cc2ccccc2s1 | binding | competition with immobilised ligand | 1 µM | 46%
CN(c1nccc(-c2cnn3ncccc23)n1)C1CC1 | binding | – | 1 µM | 100%
CC(=O)C1=C(C)N(c2cccc(C(F)(F)F)c2)C(=O)N[C@@H]1c1ccc(C#N)nc1 | cell-free assay | competition with immobilised ligand | 1 µM | 100%
CN(C)c1ncc(F)c(-c2cnn3ncccc23)n1 | binding | – | 1 µM | 74%
CCCCN(CCCC)C(=O)CN1C[C@@H](c2cc(OC)c3c(c2)OCO3)[C@H](C(=O)O)[C@H]1CC(C)(C)CCC | cell-free assay | competition with immobilised ligand | 1 µM | 100%
N[C@@H]1CCN(c2nccc(-c3cnn4ncccc34)n2)C1 | binding | – | 1 µM | 100%
Nc1ncc2c(n1)-c1c([nH]c3ccc(C#CC4CC4)cc13)CCCC2 | binding | competition with immobilised ligand | 1 µM | 100%
F[C@@H]1CCN(c2nccc(-c3cnn4ncccc34)n2)C1 | binding | – | 1 µM | 100%
Cc1nc(Cc2cccc(C(F)(F)F)c2)sc1-c1ccc(C(N)=O)nc1 | cell-free assay | competition with immobilised ligand | 1 µM | 100%
Cc1cnn2ncc(-c3ccnc(N(C)C)n3)c2c1 | binding | – | 1 µM | 26%
C[C@@H](c1ccc(-n2cnc3c(N)ncnc32)cc1)N1CCc2nn(C)c(Cc3ccccc3)c2C1=O | binding | competition with immobilised ligand | 0.1 µM | 99%
